SR-BI DiI inh – inhibitors of SR-BI mediated HDL lipid uptake, primary screen, ldlA[mSR-BI] cells, fluorescence, single point | ldlA[mSR-BI] CHO cells, DiI-HDL uptake fluorescence, 3 h | 0.96% of 320,000 active | Scavenger receptor class B member 1 (Mus musculus), Q61009 | inhibition, % at 12.5 µM;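 active = mean replicate inhibition of at least 70% and a set share of replicates each scoring 70 or more; inconclusive = meets just one of the two criteria; inactive = fails both criteria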
Target sequence (Q61009 whole entry, looked up): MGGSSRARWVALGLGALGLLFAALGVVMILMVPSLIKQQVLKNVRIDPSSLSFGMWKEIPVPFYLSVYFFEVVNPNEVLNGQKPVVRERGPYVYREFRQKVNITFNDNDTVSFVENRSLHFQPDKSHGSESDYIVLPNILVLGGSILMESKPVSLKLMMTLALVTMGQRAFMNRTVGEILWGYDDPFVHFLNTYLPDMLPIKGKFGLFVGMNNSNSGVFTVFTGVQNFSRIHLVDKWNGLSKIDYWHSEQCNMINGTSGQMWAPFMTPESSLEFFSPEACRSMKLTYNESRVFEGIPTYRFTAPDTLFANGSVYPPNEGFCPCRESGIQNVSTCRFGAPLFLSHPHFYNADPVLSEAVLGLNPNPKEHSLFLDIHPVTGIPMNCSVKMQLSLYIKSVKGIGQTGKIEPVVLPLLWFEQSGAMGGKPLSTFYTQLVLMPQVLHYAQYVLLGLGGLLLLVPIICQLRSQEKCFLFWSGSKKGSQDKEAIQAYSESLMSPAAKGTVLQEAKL
Wnt act – Wnt/beta-catenin pathway activators, primary screen, cell-based, plate reader, single point; Wnt/beta-catenin reporter cell assay, activator; activation, % at 9.35 µM; 1.2% of 300,000 active; in the data active = activation above about 30%, passing the limit was not always enough; inconclusive = no clear call, values can overlap the other calls
HSF-1 act – HSF-1 activators, primary screen, NIH3T3-HGL cells, MG132 stress, luminescence, single point; AID 504408, 2011; 1.7% of 300,000 active; NIH3T3-HGL HSF-1 luciferase reporter, 8 h; 100% = twice DMSO control signal; activation, % at 9 µM;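 active = mean replicate activation of at least 50% with a set share of replicates each reaching 50%; inconclusive = only one of those two conditions met; inactive = mean below 50% and too few replicates reaching it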
MITF act – activators of MITF-driven TRPM1 promoter reporter, primary screen, cell-based, SK-MEL-5, luciferase, single point | SK-MEL-5 TRPM1-promoter luciferase, 24 h; % of positive control, neutral wells = 0 | activation, % at 12.5 µM | 0.75% of 300,000 active | AID 588334, 2011;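 active = mean activation of at least 80% with every replicate also reaching 80%; inconclusive = mean reaches 80% but some replicate falls short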
SR-BI DiI-HDL act – activators of SR-BI mediated DiI-HDL uptake, primary screen, ldlA[mSR-BI] CHO cells, DiI fluorescence; 3 h; 100 = double the neutral-control signal; activation, % at 12.5 µM; 0.096% of 320,000 active; AID 504775, 2011;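 active = mean replicate activation of at least 60% and every replicate at or above 60%; inconclusive = mean or all-replicate condition met, but not both; inactive = mean below 60% and not all replicates reaching 60%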
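system = CHO ldlA[mSR-BI] cells, LDL receptor-null, SR-BI overexpressing | medium = Ham's F12 with 0.5% BSA, HEPES 25 mM, pH 7.4 | probe or stimulus = DiI-HDL 10 µg/mL | compound dosing = single-point compound dose | incubation = compound exposure 3 h, 37 °C | technique = DiI fluorescence, bottom read | read-out = cell-associated DiI fluorescence as measure of HDL uptake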
Large screens that a line does not name were inactive. The list is not random: actives were taken first. Their share in the collection is about 3.6%.

Oc1ccc(C[C@H]2CNC(=S)N2C[C@H]2CCCN2C[C@H](Cc2ccccc2)N2C[C@H](Cc3ccc(O)cc3)N(CCc3ccccc3)C2=S)cc1	none (no result: SR-BI DiI inh, HSF-1 act, MITF act, SR-BI DiI-HDL act)
Cc1ccccc1OCc1nc2ccccc2c(=O)n1N	none (no result: MITF act)
CCOC(=O)C1CCN(C(=O)c2cc(COc3ccc(OC)c4ccccc34)on2)CC1	Wnt act 40
Oc1ccc(-c2nc(-c3ccc(F)cc3)c(-c3ccncc3)[nH]2)cc1	SR-BI DiI inh 73.9 (no result: HSF-1 act)
CCn1ncc(Br)c1C(=O)Nc1ccc(C(C)C)cc1	HSF-1 act 59
O=C(NC1CCCC1)c1cc(-c2ccccc2Cl)on1	Wnt act inconclusive
Clc1ccc(-c2cn3c(n2)-c2ccccc2C3)cc1Cl	HSF-1 act 53 (no result: Wnt act)
Cc1nc(N)nc(N)c1-c1ccc(Cl)c(Cl)c1	none (no result: HSF-1 act)
NC(=O)c1nsc(C(=O)N(c2ccccc2)C(C(=O)NCC2CCCO2)c2cccs2)c1N (configuration not stated)	HSF-1 act 73
CN(C(=O)COC(=O)c1ccc(S(=O)(=O)N2CCOCC2)cc1)c1ccccc1	SR-BI DiI-HDL act 70 (no result: HSF-1 act)
CC(C)c1c(C(=O)N/N=C/c2ccc(C(F)(F)F)cc2)nnn1-c1nonc1N	SR-BI DiI inh 77
O=C(Nc1ccc(Cl)cc1)NC1CCCCC1	Wnt act 66.1, MITF act inconclusive
O=C(Nc1ccc(F)cc1)NC1CCCCCCC1	MITF act 105.2
O=S(=O)(Nc1cc2nc3ccccc3nc2n1Cc1ccccc1)c1ccc(Cl)cc1	HSF-1 act 114
Cc1cccc(N(C(=O)c2csnn2)C(C(=O)NCc2ccccc2)c2ccc(C)o2)c1 (configuration not stated)	none (no result: SR-BI DiI inh, SR-BI DiI-HDL act)
CCN(CC)c1ccc(/C=N/NC(=O)OC(C)(C)C)cc1	Wnt act 59, HSF-1 act 60
O=S(=O)(N1CCCCC1)n1nnc2cc3ccccc3cc21	none (no result: SR-BI DiI inh, HSF-1 act, MITF act, SR-BI DiI-HDL act)
CC1=CC(=C2C(=O)c3ccccc3C2=O)C=C(C)N1Cc1ccco1	Wnt act 51
Cc1cc(O)cc(=O)n1-c1cccc([N+](=O)[O-])c1	none (no result: SR-BI DiI inh, HSF-1 act, MITF act, SR-BI DiI-HDL act)
COCCNC(=O)C1(C)CCCN(C(=O)c2c(F)ccc(C)c2F)C1 (configuration not stated)	none (no result: SR-BI DiI inh, HSF-1 act, MITF act, SR-BI DiI-HDL act)
Clc1ccc2nc(CSc3nncn3-c3ccccc3)cn2c1	none
CCOC(=O)c1nnn(CC(=O)NC(=O)Nc2cccc(CC)c2)c1C(=O)OCC	Wnt act 35.9 (no result: SR-BI DiI inh, HSF-1 act, SR-BI DiI-HDL act)
Cc1cccc2c(N=Nc3ccc(S(=O)(=O)Nc4ccc(Cl)cc4)cc3[N+](=O)[O-])c(O)[nH]c12	SR-BI DiI inh 97
Cc1ccc([C@@H]2CC(=O)[C@@H]3CN(S(=O)(=O)c4ccc(C)cc4)[C@H](c4cccc(Cl)c4)C[C@@H]3N2S(=O)(=O)c2ccc(Cl)cc2)cc1	none (no result: SR-BI DiI inh, HSF-1 act, MITF act, SR-BI DiI-HDL act)
Cc1ccc(-c2csc(NC(=O)c3ccc(C)o3)n2)cc1	none
O=[N+]([O-])c1cccc(N/N=C/c2ccc(N3CCOCC3)cc2)c1	MITF act 127
CCCC1CCc2c(sc(NC(=O)c3cccs3)c2C(N)=O)C1 (configuration not stated)	HSF-1 act 61 (no result: Wnt act)
CCOc1ccc(-c2cc(C(=O)N/N=C(\C)c3cccnc3)c3ccccc3n2)cc1	MITF act 88
CCC(=O)Nc1ccc(Br)cn1	none
CCOc1ccc(NC(=O)CN(C)C(=O)c2ccc(OCc3ccccc3)c(OC)c2)cc1OCC	none
CCc1cccc(NC(=O)Cn2c(=O)n(CCC(=O)NCC3CCCO3)c(=O)c3cc(OC)c(OC)cc32)c1 (configuration not stated)	SR-BI DiI-HDL act 379
c1ccc(-c2noc(CCC3CCCC3)n2)cc1	MITF act 102
Cc1cc(N/C=C/C(=O)c2cccs2)ccc1F	HSF-1 act 64.2
O=C1c2ccccc2C(=O)c2c(/C=C/N3CCCCC3)ccnc21	none (no result: HSF-1 act)
Cc1nn(CCCC(=O)NCc2ccc(Cl)cc2)c(C)c1[N+](=O)[O-]	none
O=C(Nc1nc(-c2ccc(Cl)s2)cs1)c1ccco1	HSF-1 act 66.8
O=C(O)c1cc(/C=C/c2ccc(N3CCOCC3)cc2)nc2ccccc12	none (no result: HSF-1 act)
CC1CCN(c2ncnc3c2cnn3-c2ccccc2)CC1	Wnt act inconclusive, HSF-1 act 57
O=S(=O)(Nc1cc(Sc2ncn[nH]2)c(O)c2ccccc12)c1ccccc1	none (no result: HSF-1 act)
OC1COC(c2ccccc2)OC1C(O)C1OC(c2ccccc2)OCC1O (configuration not stated)	none (no result: SR-BI DiI inh, HSF-1 act, SR-BI DiI-HDL act)
O=C(N[C@@H](Cc1cccnc1)C(=O)N1CCC[C@H]1C(=O)NCCc1ccccc1Cl)c1ccc(Cl)c(Cl)c1	none (no result: SR-BI DiI inh, HSF-1 act, MITF act, SR-BI DiI-HDL act)
CC(=O)Oc1ccc2occ(C(=O)c3ccccc3)c2c1	HSF-1 act 63 (no result: SR-BI DiI inh, MITF act, SR-BI DiI-HDL act)
COc1cc(-n2c(C)nc3ncn(-c4ccccc4)c3c2=O)cc(OC)c1OC	none (no result: SR-BI DiI inh, HSF-1 act, MITF act, SR-BI DiI-HDL act)
CC(C)[C@H](NC(=O)c1ccc(Cl)c(Cl)c1)C(=O)N1CCC[C@H]1C(=O)NCCc1ccccc1Cl	none (no result: SR-BI DiI inh, HSF-1 act, MITF act, SR-BI DiI-HDL act)
O=C(Nc1cccnc1Cl)c1cc(-c2ccc(F)cc2)on1	none (no result: SR-BI DiI inh, SR-BI DiI-HDL act)
Nc1nc2c(ncn2[C@@H]2O[C@H](C(=O)N[C@@H](Cc3ccccc3)C(=O)NCc3ccc4c(c3)OCO4)[C@@H](O)[C@H]2O)c(=O)[nH]1	none (no result: SR-BI DiI inh, HSF-1 act, MITF act, SR-BI DiI-HDL act)
CSc1cccc(NC(=O)c2cnn3ccccc23)c1	Wnt act 40, HSF-1 act 81, MITF act 104
COC(=O)C1=C(C)N(C)C(=NCc2ccc3c(c2)OCO3)NC1c1cccc(Cl)c1 (configuration not stated)	none (no result: SR-BI DiI inh, HSF-1 act, MITF act, SR-BI DiI-HDL act)
Cn1nc(C(=O)NCc2ccc(F)cc2)c2c1-c1ccccc1S(=O)(=O)C2	none
CC(C)CCNC1c2ccccc2C(=O)N1Cc1ccccc1 (configuration not stated)	HSF-1 act 53.6
Cc1cc(SCc2ccc([N+](=O)[O-])cc2)nc(=O)[nH]1	HSF-1 act 69.5
C[C@H]1CN([C@@H](C)CO)C(=O)CCCn2cc(nn2)CO[C@@H]1CN(C)S(=O)(=O)c1ccc(Oc2ccccc2)cc1	none (no result: SR-BI DiI inh, HSF-1 act, MITF act, SR-BI DiI-HDL act)
COc1ccc(CN2CCC2(C)C(=O)NCCc2c[nH]c3ccccc23)c2ccccc12 (configuration not stated)	none (no result: SR-BI DiI inh, HSF-1 act, MITF act, SR-BI DiI-HDL act)
COc1ccc2cc3cc(C(=O)NCCN4CCc5ccccc5C4)sc3nc2c1	HSF-1 act 73.7
Cc1cc(C)c(C)c(C(=O)CSc2nnc(-c3ccc4[nH]c(C)c(C)c4c3)o2)c1C	SR-BI DiI inh 84 (no result: Wnt act)
O=C(NC1CCCCC1)c1cc(-c2ccccc2Cl)on1	MITF act 109.7 (no result: SR-BI DiI inh, SR-BI DiI-HDL act)
O=C(c1cc(-c2ccc(Cl)cc2)on1)N1CCOCC1	none (no result: Wnt act)
COc1ccc(-c2cscc2N)cc1	none (no result: SR-BI DiI inh, HSF-1 act, MITF act, SR-BI DiI-HDL act)
Cc1cc(/C=C2/C(=O)NN(c3ccccc3)C2=O)c(C)n1-c1cccc(O)c1	none
